NS3 helicase inh: HCV NS3 helicase inhibition; AID 1800; NS3 helicase DNA unwinding, Cy5 molecular beacon fluorescence; inhibition, % at 10.9 µM; 290,000 compounds, 0.56% hits;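 active = inhibition above the mean of all tested compounds plus 3 SD, set per campaign, cut at about 35% in these data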;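 also: 0% = DMSO wells and 100% = thioflavine S control wells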
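Control set: DMSO versus 110 µM thioflavine S; Material: NS3 helicase fragment of HCV; Measured by: Cy5 fluorescence at 0 and 60 min, beacon hairpin quenching; Read-out basis: percent inhibition from t60/t0 fluorescence ratio; Times: reaction time 60 min, 25 °C; Repeats: single replicate; Compound dosing: single dose, 10.9 µM nominal final, DMSO 0.8% final.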
HSF1 activator: increases HSF-1 driven luciferase reporter signal | activation, % at 9 µM | 300,000 compounds, 1.7% hits | NIH3T3-HGL HSF-1 luciferase reporter, MG132, 8 h; 100% = twice DMSO control signal;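 active = mean replicate activation of at least 50% with a set share of replicates each reaching 50%; inconclusive = only one of those two conditions met; inactive = mean below 50% and too few replicates reaching it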;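 also: 0% = median of the neutral control wells and 100% = twice that signal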
HSF1 inhib: HSF1 inhibition | NIH3T3-HGL HSE-luciferase, MG132-induced, luminescence 8 h; stronger effect = lower value | activity change, negative = inhibition, % at 7.5 µM (by protocol) | 300,000 compounds, 0.77% hits;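 active = more than half of replicate wells show activity change below -50%, luminescence cut by over half; inconclusive = some wells, but at most half, below -50%; inactive = no replicate well below -50%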;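 also: luciferase reports HSF-1 transcriptional activity via heat shock element; 0% = median of DMSO wells and -100% = zero luminescence signal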
HSP90 refold inh: HSP90 refolding inhibition in rabbit reticulocyte lysate. inhibition, % at 5.6 µM. luciferase refolding luminescence, 3 h. 290,000 compounds, 0.91% hits. AID 1789;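 active = inhibition above the screen-wide mean plus 3 SD, computed separately per campaign, cut at about 16% in these data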;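 also: 0% = DMSO wells and 100% = 60 µM geldanamycin wells; inhibitors lower the luminescence because luciferase stays unfolded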
Lipid droplet: hepatic lipid droplet formation modulation | AML12 mouse hepatocytes, oleate lipid droplets, BODIPY imaging | inhibition, % at 6.5 µM | 240,000 compounds, 0.4% hits;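 active = lipid droplet intensity inhibited by at least 50%, with more than 500 cells counted; inconclusive = wells with under 300 cells, treated as cytotoxic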
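Test system: AML12 mouse liver cells; schedule: overnight exposure; technique: high-content imaging of BODIPY-stained droplets and DAPI nuclei; read-out: % inhibition of corrected integrated BODIPY droplet signal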
* hit, by the source's call; u = inconclusive; x = not tested or not shown; ! = not active in a repeat. Compounds with a hit are over-represented: about 3.8% of the library has one in this group of screens.

SMILES	NS3 helicase inh	HSF1 activator	HSF1 inhib	HSP90 refold inh	Lipid droplet
O=C(N/N=C/c1ccc2c(c1)OCO2)c1cc(-c2ccc(F)cc2)nc2ccccc12	16.7	-16.4	-8.1	-1.5	2.5
N#CCc1c(C#N)c(N)nc(N2CCN(S(=O)(=O)c3ccccc3)CC2)c1C#N	1.6	85.8*	87.2	5.7	-36.2
CCN(CC)CCOc1ccc(/C(=C(/Cl)c2ccccc2)c2ccccc2)cc1	-77.7	67.4*!	17.7	-4.8	-0.7
COc1ccc(S(=O)(=O)N(C)c2ccc(OC(=O)C(C)Oc3ccc(F)cc3)cc2)cc1 (stereo not drawn)	x	-2.4	-5.2	x	x
Cc1nc2ccc(NC(=O)c3sccc3C)cc2s1	1.3	60.9*	29.7	-2.0	x
O=C(/C=C/c1ccc(F)cc1)Nc1nc2ccccc2[nH]1	-0.5	54.8*	10.4	0.6	27.3
NC(=O)N/N=C/c1sc(=O)n(-c2ccccc2)c1Cl	-2.4	7.8	-0.4	-4.2	14.0
CC1Sc2ccc(S(=O)(=O)CCC(=O)NCc3cccs3)cc2NC1=O (stereo not drawn)	3.9	7.9	-0.9	-1.0	10.5
CC(=O)Nc1ccc(C(=O)OCCc2ccccc2)cc1	-2.2	56.1*	21.9	-3.7	1.3
CSC1=NC2(C[C@H]2c2ccccc2)C(=O)N1C (stereo partly drawn)	x	-10.9	-3.9	x	x
CCOC(=O)c1cc(-c2ccc(OC)cc2)n[nH]1	3.6	-11.6	-8.5	-4.8	11.3
CC(=O)Nc1cc2c(cc1NC(=O)Cn1nc(-c3ccccc3)ccc1=O)OCCO2	-1.6	4.1	-5.1	2.0	5.2
CCOC(=O)C1Nc2ccc(C)cc2C2C=CCC12 (stereo not drawn)	x	-11.7	3.8	x	x
O=C(Nc1ccc(Cl)cn1)c1ccc2[nH]c(=O)c(=O)[nH]c2c1	9.5	-14.0	3.1	1.4	-9.9
CC(C)CN(C(=O)c1cccs1)C1CCS(=O)(=O)C1 (stereo not drawn)	x	62.3*	19.1	x	x
O=C(NCCc1ccccc1)C(c1cccs1)N(C(=O)CCl)c1ccc(Cl)cc1 (stereo not drawn)	1.3	-95.7	-95.3*	0.9	43.4
CN(CCC#N)c1ccc(/C=C(\C#N)c2ccccn2)cc1	-0.7	31.3	1.4	1.8	15.7
O=C(COC(=O)CNC(=O)c1ccccc1)Nc1ccc(F)c([N+](=O)[O-])c1	-25.7	17.4	9.6	0.3	2.3
c1ccc(Cc2nnc3sc(-c4ccco4)nn23)cc1	17.2	-1.3	-2.0	-2.0	x
CC(C)CC(NC(N)=O)C(=O)NCc1ccccc1Cl (stereo not drawn)	-0.2	3.6	2.4	-0.6	15.8
CC(=O)Cn1ncc(Br)c(Br)c1=O	-3.6	-94.2	-94.4*	1.1	-16.9
O=C(NCc1nc(-c2ccc(Cl)cc2)no1)c1ccco1	12.3	55.8*	12.7	-2.8	-12.5
CCN(CC)c1ccc(NC(=O)/C=C\c2ccccc2Cl)cc1	-14.8	x	x	-0.2	11.7
O=[N+]([O-])c1ccc(C2=NN(CCO)C(=Nc3ccc(OC(F)(F)F)cc3)SC2)cc1	-17.3	-22.2	-10.7	-3.9	18.4
COc1ccccc1N1CCN(C(=O)NC23CC4CC(CC(C4)C2)C3)CC1	-18.0	28.7	0.7	-3.1	6.1
SMILES	NS3 helicase inh	HSF1 activator	HSF1 inhib	HSP90 refold inh	Lipid droplet
NNC(=O)c1cn2ccccc2n1	4.7	12.9	0.8	-1.9	x
Cc1ccc(CSc2nc3ncccc3[nH]2)cc1	1.5	76.9*	46.0	13.5	x
CCOc1ccc2nc(SCC(=O)c3ccc(Cl)s3)sc2c1	10.3	8.7	10.9	5.6	-8.2
Cc1ccc(NC(=S)N=Nc2c(O)n(C)c3ccc(S(=O)(=O)N4CCOCC4)cc23)cc1	5.0	58.2*	22.9	3.2	-1.9
Cc1nc2ccccc2nc1OCc1ccccc1	-1.3	28.6	3.5	5.0	6.9
O=C(c1cc(COc2ccc(F)cc2Cl)on1)N1CCCCCC1	-5.0	60.1*	46.4	-1.1	-3.7
COc1cccc(C2c3c(oc4ccccc4c3=O)C(=O)N2CCCN(C)C)c1OC (stereo not drawn)	-18.1	65.6*	36.3	2.5	x
COc1ccc(/C=C/C(=O)c2c(C)nc3ccccn23)cc1	-8.7	62.9*	30.9	-4.9	x
O=C1CC(c2ccc(Cl)cc2)n2nc(NS(=O)(=O)c3ccc(F)cc3)nc2N1 (stereo not drawn)	6.3	63.9*	14.8	0.4	x
Cc1cccc(C(=O)O/N=C(\N)Cc2cccc3ccccc23)c1	-8.8	9.5	-1.2	16.7*	-0.8
CN1CCN(C(=O)/C(=C/c2cn(S(=O)(=O)N(C)C)c3ccccc23)NC(=O)c2ccccc2)CC1	-38.4	-6.7	6.2	-7.5	-11.2
C=C(C)C1CC=C(C)/C(=N/NC(=O)c2ccccc2[N+](=O)[O-])C1 (stereo not drawn)	-4.7	-6.7	-6.8	2.8	4.9
Cc1ccc(-n2nnc(-c3cccnc3)n2)cc1	x	30.4	17.8	x	x
COc1ccc(-n2c3c(cc(C(=O)NCC(=O)c4ccccc4)c2=O)C(=O)CC(C)(C)C3)cc1	7.5	-3.1	-6.0	3.4	-6.7
O=[N+]([O-])c1ccc(CSc2nc3ccccc3o2)cc1	-3.1	116.9*	91.7	-0.3	x
CC(C)NC(=O)CC(=O)N/N=C/c1ccc(Br)cc1	2.1	-11.0	-2.5	-2.9	x
CCCc1cc(NC(=O)CCl)n(-c2ccccc2)n1	1.1	11.3	9.2	3.0	-29.6
O=S1OCCN1c1ccccc1 (stereo not drawn)	4.7	11.1	1.3	-3.7	-0.2
O=C1CC(NNc2ccccc2)C(=O)N1c1ccccc1 (stereo not drawn)	22.6	63.0*	15.5	-1.2	-29.3
COc1cccc(CN2CC(C(=O)NCc3ccc(C)o3)CCC2=O)c1 (stereo not drawn)	-1.2	108.2*	59.2	0.2	-0.6
O=C(/C=C/c1ccccc1Cl)NCCc1ccccc1	-3.2	55.2*	27.5	1.4	x
CCn1c(CNC(=O)c2ccco2)nnc1SCC(=O)Nc1ccccc1Cl	-2.3	-14.3	1.0	1.5	5.6
Cc1cccc(NC(=O)c2onc3c2CCCC3)c1C	-4.9	65.3*	18.6	-2.2	x
COc1cccc(C(=O)N/N=C/c2ccc(Oc3ccc([N+](=O)[O-])cn3)c(OC)c2)c1	1.5	20.3	9.9	0.5	15.6
COc1ccc(C)cc1NC(=O)c1cc(S(=O)(=O)N2CCOCC2)cn1C	-2.7	-5.5	-7.9	1.3	-5.8
SMILES	NS3 helicase inh	HSF1 activator	HSF1 inhib	HSP90 refold inh	Lipid droplet
Nc1c(S(=O)(=O)c2ccccc2)c2nc3ccccc3nc2n1Cc1ccco1	18.7	13.4	8.6	2.0	x
COc1ccc(NC(=O)COc2ccc3c(c2)OCO3)cc1	2.3	-31.6	-21.0	-3.6	-7.7
Cn1cccc1/C=C1\Cc2ccccc2C1=O	15.3	9.2	0.1	8.5	-1.8
Cc1sc(NC(=O)c2ccccc2F)c(CN2CCCCC2)c1C	1.9	57.7*	13.1	3.8	16.2
Cc1ccc(NC(=O)N2CCc3ccccc32)cc1	2.3	62.8*	39.9	16.0	-12.0
Cc1ccc(S(=O)(=O)N2CCN(C3CC4CCC3C4)CC2)cc1 (stereo not drawn)	-4.7	-10.1	-1.2	2.5	-8.3
CC(=O)Nc1ccc(C2=NN(Cc3nnc(-c4ccccc4)o3)C(=O)SC2)cc1	2.9	88.1*	41.4	-3.0	-6.2
Fc1cccc2sc(Nc3nnc(-c4ccccc4)o3)nc12	13.5	72.5*	48.6	-1.4	-9.5

Screening data: PubChem, several laboratories
